Measured values taken from ChEMBL document CHEMBL2086321, “Modulation of thermo-transient receptor potential (thermo-TRP) channels by thymol-based compounds” (Bioorg Med Chem Lett, 2012).

Assays:
Assay type in all cases: cell-based
[1] = molecular target: T1, Transient receptor potential cation channel subfamily A member 1 (Rattus norvegicus, UniProt Q6RI86); assay: Activation of rat TRPA1 expressed in HEK293 cells assessed as stimulation of intracellular Ca2+ levels
Outline: (§1)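 HEK293 cells stably transfected with rat TRPA1, rat TRPM8 or rat TRPV3 cDNA. Compounds were applied and the rise in intracellular Ca2+ was recorded.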

[2] = molecular target: T1, Transient receptor potential cation channel subfamily A member 1; assay: Inhibition of rat TRPA1 expressed in HEK293 cells assessed as reduction in 100 uM allyl isothiocyanate-stimulated increase in intracellular Ca2+ levels
Outline: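 Rat TRPA1-HEK293 stable cells were preincubated 5 min with compound, then incubation continued with allyl isothiocyanate.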

[3] = molecular target: Transient receptor potential cation channel subfamily M member 8 (Rattus norvegicus) (UniProt Q8R455); assay: Activation of rat TRPM8 expressed in HEK293 cells assessed as stimulation of intracellular Ca2+ levels relative to 4 uM ionomycin
Sequence of Transient receptor potential cation channel subfamily M member 8 (Rattus norvegicus) (Q8R455 whole entry, looked up): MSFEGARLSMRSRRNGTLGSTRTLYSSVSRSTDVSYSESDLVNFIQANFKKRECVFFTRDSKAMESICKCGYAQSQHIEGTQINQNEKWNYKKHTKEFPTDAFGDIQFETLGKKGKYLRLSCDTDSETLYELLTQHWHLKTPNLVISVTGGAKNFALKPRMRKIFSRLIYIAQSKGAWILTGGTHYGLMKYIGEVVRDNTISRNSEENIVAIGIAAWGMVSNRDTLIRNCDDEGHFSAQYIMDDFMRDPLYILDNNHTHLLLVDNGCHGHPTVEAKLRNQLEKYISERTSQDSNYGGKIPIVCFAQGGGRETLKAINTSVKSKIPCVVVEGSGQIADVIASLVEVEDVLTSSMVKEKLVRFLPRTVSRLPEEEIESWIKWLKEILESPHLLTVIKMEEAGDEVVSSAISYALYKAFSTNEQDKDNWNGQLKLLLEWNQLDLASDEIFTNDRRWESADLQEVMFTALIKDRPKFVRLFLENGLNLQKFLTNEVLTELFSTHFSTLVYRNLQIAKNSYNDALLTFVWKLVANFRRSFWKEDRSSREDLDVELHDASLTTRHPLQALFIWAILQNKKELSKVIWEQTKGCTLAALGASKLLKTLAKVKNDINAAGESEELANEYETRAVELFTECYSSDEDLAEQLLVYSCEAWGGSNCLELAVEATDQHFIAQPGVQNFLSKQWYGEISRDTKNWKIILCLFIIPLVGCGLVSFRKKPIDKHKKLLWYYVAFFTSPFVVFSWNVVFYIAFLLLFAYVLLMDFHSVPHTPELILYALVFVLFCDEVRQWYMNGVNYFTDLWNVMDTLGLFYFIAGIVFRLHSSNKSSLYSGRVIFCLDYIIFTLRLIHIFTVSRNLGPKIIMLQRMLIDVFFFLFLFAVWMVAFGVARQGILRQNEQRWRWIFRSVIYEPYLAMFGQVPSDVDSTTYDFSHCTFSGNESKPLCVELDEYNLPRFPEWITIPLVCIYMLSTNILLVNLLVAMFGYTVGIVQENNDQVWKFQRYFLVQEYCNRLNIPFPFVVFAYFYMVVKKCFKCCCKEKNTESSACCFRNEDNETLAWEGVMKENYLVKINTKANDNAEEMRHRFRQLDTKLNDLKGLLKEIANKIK
Outline: (§2)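 Efficacy on HEK293 cells stably expressing rat TRPM8 or rat TRPV3 is the intracellular Ca2+ elevation expressed as percent of the ionomycin response.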

[4] = molecular target: T2, Transient receptor potential cation channel subfamily M member 8 (Rattus norvegicus, UniProt Q8R455); assay: Inhibition of rat TRPM8 expressed in HEK293 cells assessed as reduction in […] icilin-stimulated increase in intracellular Ca2+ levels
T2 sequence (Q8R455 whole entry): as the sequence (Q8R455 whole entry, looked up) above

[5] = molecular target: Transient receptor potential cation channel subfamily A member 1 (Rattus norvegicus) (UniProt Q6RI86); assay: Activation of rat TRPA1 expressed in HEK293 cells assessed as stimulation of intracellular Ca2+ levels relative to 100 uM allyl isothiocyanate
Sequence of Transient receptor potential cation channel subfamily A member 1 (Rattus norvegicus) (Q6RI86 whole entry): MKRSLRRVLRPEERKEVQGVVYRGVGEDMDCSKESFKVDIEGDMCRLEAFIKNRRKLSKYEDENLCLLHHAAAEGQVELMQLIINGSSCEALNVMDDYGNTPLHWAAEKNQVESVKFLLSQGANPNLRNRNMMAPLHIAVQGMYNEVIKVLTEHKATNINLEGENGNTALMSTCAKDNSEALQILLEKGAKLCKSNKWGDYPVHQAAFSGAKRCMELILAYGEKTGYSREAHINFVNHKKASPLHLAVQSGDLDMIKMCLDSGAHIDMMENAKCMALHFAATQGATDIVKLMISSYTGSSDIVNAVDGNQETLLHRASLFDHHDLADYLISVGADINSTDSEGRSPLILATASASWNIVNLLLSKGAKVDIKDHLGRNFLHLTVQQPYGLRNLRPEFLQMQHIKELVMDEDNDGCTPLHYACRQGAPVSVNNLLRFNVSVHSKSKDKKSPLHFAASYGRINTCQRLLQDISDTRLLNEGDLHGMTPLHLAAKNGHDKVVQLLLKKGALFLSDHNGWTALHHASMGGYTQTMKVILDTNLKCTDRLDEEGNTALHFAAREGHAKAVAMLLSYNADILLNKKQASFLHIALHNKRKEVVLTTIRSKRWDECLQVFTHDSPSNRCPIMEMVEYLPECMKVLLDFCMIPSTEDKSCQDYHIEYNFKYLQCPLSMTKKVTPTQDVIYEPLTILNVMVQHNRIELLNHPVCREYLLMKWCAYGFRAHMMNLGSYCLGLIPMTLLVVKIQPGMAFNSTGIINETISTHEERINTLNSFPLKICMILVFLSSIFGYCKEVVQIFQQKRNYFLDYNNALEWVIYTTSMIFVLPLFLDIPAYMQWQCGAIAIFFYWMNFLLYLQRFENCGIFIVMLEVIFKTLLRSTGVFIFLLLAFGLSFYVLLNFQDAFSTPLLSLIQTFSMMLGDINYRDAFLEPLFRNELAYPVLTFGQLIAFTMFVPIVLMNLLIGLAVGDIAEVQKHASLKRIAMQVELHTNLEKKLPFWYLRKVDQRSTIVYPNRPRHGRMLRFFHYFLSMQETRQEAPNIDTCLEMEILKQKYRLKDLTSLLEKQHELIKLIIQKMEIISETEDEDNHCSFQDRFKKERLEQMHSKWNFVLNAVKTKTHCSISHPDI
Outline: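 Efficacy on stably transfected rat TRPA1-HEK293 cells is the intracellular Ca2+ rise expressed as percent of the allyl isothiocyanate response. Means ± SEM, N = 3.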

HEK293 = assay: Activation of rat TRPV3 expressed in HEK293 cells assessed as stimulation of intracellular Ca2+ levels relative to 4 uM ionomycin; outline: as §2
[6] = Inhibition of rat TRPV3 expressed in HEK293 cells assessed as reduction in 100 uM thymol-stimulated increase in intracellular Ca2+ levels
[7] = Activation of rat TRPV3 expressed in HEK293 cells assessed as stimulation of intracellular Ca2+ levels; outline: as §1
[8] = molecular target: T2, Transient receptor potential cation channel subfamily M member 8; assay: Inhibition of rat TRPM8 expressed in HEK293 cells assessed as reduction in 20 uM menthol-stimulated increase in intracellular Ca2+ levels
Outline: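 IC50 on rat TRPM8 stably expressed in HEK293 cells, measured as inhibition of the intracellular Ca2+ response to icilin or menthol. Means ± SEM, N = 3.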

[9] = molecular target: T2, Transient receptor potential cation channel subfamily M member 8; assay: Activation of rat TRPM8 expressed in HEK293 cells assessed as stimulation of intracellular Ca2+ levels; outline: as §1

T1 sequence (Q6RI86 whole entry): as above

| Compound | EC50 [1] | IC50 [2] | Efficacy [3] | IC50 [4] | Efficacy [5] | IC50 [6] | EC50 [7] | IC50 [8] | EC50 [9] | Efficacy (HEK293) |
| --- | --- | --- | --- | --- | --- | --- | --- | --- | --- | --- |
| Cc1ccc(C(C)C)c(NC(=O)Nc2ccc(C(C)(C)C)cc2)c1 | 4.3 µM | 25 µM | < 10% | > 100 µM | 235% | 3.3 µM | 7.6 µM | 26.7 µM |  | 31.6% |
| Cc1ccc(C(C)C)c(C(=O)Nc2ccc(Cl)cc2)c1 |  | 26.1 µM | 43.2% | 4.8 µM | < 10% | 4.9 µM | 11.8 µM | 5 µM | 0.85 µM | 43.4% |
| Cc1ccc(C(C)C)c(C(=O)NCCc2c[nH]c3ccc(OCc4ccccc4)cc23)c1 | 25.9 µM | 70.2 µM | < 10% | 69.4 µM | 241% | 41.9 µM |  | 61.4 µM |  | < 10% |
| COc1ccc(NC(=O)Nc2cc(C)ccc2C(C)C)cc1 | 14.1 µM | 34.4 µM | < 10% | 38.5 µM | 114% | 85.4 µM |  | 77.5 µM |  | < 10% |
| Cc1ccc(C(C)C)c(NC(=O)Nc2ccc(-c3ccccc3)cc2)c1 | 32.2 µM | 27.9 µM | < 10% | 37.4 µM | 224% | 12.8 µM | 5.9 µM | 25.4 µM |  | 16.9% |
| COc1ccc(NC(=O)Oc2cc(C)ccc2C(C)C)cc1 | 7.4 µM | 4.5 µM | 30.3% | 2.5 µM | 264% | 64.3 µM |  | 5.2 µM | 5.1 µM | < 10% |
| Cc1ccc(C(C)C)c(O)c1 [THYMOL] | 287 µM | 125 µM | 31.1% | 315 µM | 119% |  | 84.1 µM | 169 µM | 52.2 µM | 34.7% |
| Cc1ccc(C(C)C)c(C(=O)NCCc2ccccc2)c1 |  | > 100 µM | 64.1% | 0.6 µM | < 10% | 75.4 µM |  | 0.32 µM | 0.27 µM | < 10% |
| Cc1ccc(C(C)C)c(NC(=O)Cc2cccc(I)c2)c1 | 20.5 µM | 43.2 µM | < 10% | 11.6 µM | 154% | 20.4 µM | 15.9 µM | 14.1 µM |  | 15% |
| Cc1ccc(C(C)C)c(N)c1 | 64.2 µM | 212 µM | 33.8% | 238 µM | 57.4% | > 100 µM |  | 113 µM | 43.4 µM | < 10% |
| COc1ccc(C(=O)Nc2cc(C)ccc2C(C)C)cc1 | 45.9 µM | > 100 µM | 58.1% | 14.7 µM | 149% | > 100 µM |  | 15.2 µM | 4.8 µM | < 10% |

Continued by falling IC50 [2], values first:

| EC50 [1] | IC50 [2] | Efficacy [3] | IC50 [4] | Efficacy [5] | IC50 [6] | EC50 [7] | IC50 [8] | EC50 [9] | Compound | Efficacy (HEK293) |
| --- | --- | --- | --- | --- | --- | --- | --- | --- | --- | --- |
| 1.8 µM | 20.9 µM | < 10% | > 100 µM | 226% | 1.5 µM | 3.8 µM | > 100 µM |  | Cc1ccc(C(C)C)c(OC(=O)Cc2ccc(-c3ccccc3)cc2)c1 | 52.7% |
| 7.4 µM | 12.7 µM | < 10% | > 100 µM | 195% | 2.9 µM | 14.5 µM | > 100 µM |  | Cc1ccc(C(C)C)c(C(=O)Oc2ccc(-c3ccccc3)cc2)c1 | 64.3% |
| 6.4 µM | 8.8 µM | 24.5% | 1 µM | 204% | 6.2 µM | 10.6 µM | 1 µM | 0.44 µM | Cc1ccc(C(C)C)c(NC(=O)c2ccc(C(C)(C)C)cc2)c1 | 34.8% |
| 3.3 µM | 5.5 µM | < 10% | 21.2 µM | 204% | 6.5 µM | 7.7 µM | 18.6 µM |  | Cc1ccc(C(C)C)c(OC(=O)c2ccc(-c3ccccc3)cc2)c1 | 33.8% |
| 41 µM | 4.1 µM | < 10% | 23.1 µM | 178% | 50.3 µM |  | 73.7 µM |  | Cc1ccc(C(C)C)c(NC(=O)Oc2ccc(C(F)(F)F)cc2)c1 | < 10% |
| 6.5 µM | 3.9 µM | < 10% | 31.2 µM | 212% | 29.7 µM | 6.3 µM | 78.3 µM |  | Cc1ccc(C(C)C)c(NC(=O)Cc2ccc(-c3ccccc3)cc2)c1 | 39.3% |
| 3.6 µM | 3.6 µM | < 10% | > 100 µM | 194% | 5 µM | 4 µM | 77.4 µM |  | COc1ccc(OC(=O)c2cc(C)ccc2C(C)C)cc1 | 27.1% |
| 3.9 µM | 3.6 µM | 13.9% | 3.2 µM | 65.4% | 75.1 µM | 59.7 µM | 4.4 µM | 45.8 µM | Cc1ccc(C(C)C)c(C(=O)Nc2ccc(C(F)(F)F)cc2)c1 | 22.1% |
| 1 µM | 2.7 µM | < 10% | 6.5 µM | 149% | 9.7 µM | 4.9 µM | 5 µM |  | COc1ccc(C(=O)Oc2cc(C)ccc2C(C)C)cc1 | 23.1% |
| 0.6 µM | 0.84 µM | 40% | 1.9 µM | 97.9% | 1.1 µM | 1.2 µM | 1.2 µM | 0.6 µM | Cc1ccc(C(C)C)c(C(=O)Nc2ccc(C(C)(C)C)cc2)c1 | 36.5% |
| 1.3 µM | 0.78 µM | < 10% | 0.7 µM | 132% | 1.9 µM | 1.4 µM | 0.85 µM |  | Cc1ccc(C(C)C)c(NC(=O)Oc2ccc(C(C)(C)C)cc2)c1 | 62.5% |
